# A selection: hits, their analogues and other compounds. The true share with any hit is near 2.1%.
# PP5 primary – inhibitors of human protein phosphatase 5 (PP5); inhibition, % at 6.7 µM; hit rate 0.18% among 320,000; AID 1987; P53041; purified PP5c, OMFP substrate fluorescence;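 active = inhibition above the campaign's mean inhibition across all tested compounds plus 3 SD, cut at about 9.5% in these data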;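 also: 0% = DMSO only and 100% = 100 µM cantharidin control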
# GSTO1 inh – blocks human GSTO1 in RBBP9 counter-screen. P78417. recombinant GSTO1, activity-based probe fluorescence polarization. inhibition, % at 5.96 µM. hit rate 1.1% among 300,000. AID 1974;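 active = inhibition above the campaign mean inhibition plus 3 SD, cut at about 35% in these data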;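 also: 0% = GSTO1-1 with DMSO and 100% = wells lacking GSTO1-1 enzyme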
# Target sequence (P78417 whole entry, looked up): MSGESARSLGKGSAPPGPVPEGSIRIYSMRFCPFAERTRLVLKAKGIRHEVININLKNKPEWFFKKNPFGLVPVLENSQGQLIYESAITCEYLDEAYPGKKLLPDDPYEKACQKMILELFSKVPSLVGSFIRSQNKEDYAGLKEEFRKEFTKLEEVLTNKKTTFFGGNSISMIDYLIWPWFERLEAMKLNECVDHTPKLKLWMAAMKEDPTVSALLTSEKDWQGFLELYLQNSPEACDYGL
# Apaf-1 inh – inhibitors of human Apaf-1 apoptosome; hit rate 0.71% among 330,000; AID 489030; reconstituted apoptosome caspase-3 activity, DEVD-Rh110 fluorescence; O14727; inhibition, % at 20 µM; active = inhibition of at least 40% at 20 µM;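 also: plate controls were DMSO wells for no effect and DEVD-CHO caspase inhibitor wells for full effect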
#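 Material: biochemical Apaf-1 apoptosome reconstitution. Medium: Hepes buffer, pH 7.5. Also added: cytochrome c activation, bis-DEVD rhodamine 110 substrate. Timing: 30 min compound preincubation, 50 min activation, room temperature. Measured by: rhodamine 110 fluorescence at Ex 480/Em 540 nm.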
# TDP2 absorb – TDP2 (human) inhibition, absorbance primary screen; O95551; recombinant TDP2, T5PNP hydrolysis, p-nitrophenol absorbance 415 nm; inhibition, % at 12.8 µM; hit rate 0.34% among 370,000; AID 720702;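 active = inhibition above the mean of all tested compounds plus 3 SD, set per campaign, cut at about 25% in these data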;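 also: 0% = DMSO with enzyme and 100% = buffer with substrate but no TDP2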
#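 test system = human TDP2 enzyme | input = TDP2 enzyme at 120 nM final | medium = 50 mM Tris-HCl pH 7.5 with Mg2+, KCl, DTT, BSA | also added = T5PNP substrate, 5 mM | times = 2 h at 37 °C | technique = epi absorbance | benchmarks = high control without enzyme, low control DMSO plus TDP2 | replication = each compound tested once, singlicate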
# PP1 counter – counter-screen for PP5 inhibitors: inhibitors of human PP1-alpha; P62136; purified PP1alpha, OMFP fluorescence; inhibition, % at 6.7 µM; hit rate 0.9% among 320,000; AID 2235;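 active = inhibition above the mean inhibition of all tested compounds plus 3 SD, computed separately for each screening campaign, cut at about 15% in these data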
# Apaf-1 inh conf2 – Apaf-1 inhibition, single-dose confirmed; shares compounds with Apaf-1 inh; reconstituted apoptosome, caspase-3 DEVD-Rh110 fluorescence; inhibition, % at 20 µM; hit rate 25% among 1,800; AID 504614;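 active = mean inhibition of at least 40% at 20 µM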;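 also: plate controls were DMSO wells for no effect and DEVD-CHO caspase inhibitor control wells for full effect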
# Rh110 quench – counter-screen for Apaf-1 inhibitors: fluorescence interference; shares compounds with Apaf-1 inh; Rh110 fluorescence interference, quenched caspase reaction; activation (fluorescence interference), % at 20 µM; 1,800 tested, under 10 active; AID 504615;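 active = signal rise of 40% or more at 20 µM, treated as a fluorescence artifact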
# Apaf1 inh interf – shows fluorescence interference in the Apaf-1 inhibitor assay format. IC50, µM. fluorescence interference counterscreen, Apaf-1 assay format. 460 tested, under 10 active. shares compounds with Apaf-1 inh; call rule not given here
# Active calls of the source: *; x = not tested or not shown; ! = a repeat was not active.
SMILES,PP5 primary,GSTO1 inh,Apaf-1 inh,TDP2 absorb,PP1 counter,Apaf-1 inh conf2,Rh110 quench,others
O=C(Nc1cccc(Br)c1)OC1CC2CC1[C@H]1CCCCN1[C@H]2Cc1ccccc1 (some centres undefined),x,x,x,-0.3,x,x,x,
C=CS(=O)(=O)N(Cc1ccc(C)cc1)[C@@H](CO)C(=O)OC,x,x,x,3.8,x,x,x,
O=C(CN1CCN(Cc2ccccc2)CC1)N/N=C\c1c2ccccc2cc2ccccc12,x,x,x,1.5,x,x,x,
Cc1nc(S/C(=C/c2ccc(-c3ccc(Cl)cc3)o2)C(=O)O)n[nH]1,1.0,10.2,23.3,4.6,10.5,x,x,
CC/C(=C(\c1ccc(O)cc1)c1ccc(OCCN(C)C)cc1)c1ccccc1,4.9,-1.4,65.3*,-4.4,-1.8,28.2,13.0,
CCOc1cc(CNc2ccc(S(N)(=O)=O)cc2)cc(Cl)c1OC,1.0,-2.4,2.6,-1.3,-3.8,x,x,
C=CC[C@@H](Cc1ccc(F)cc1)C(=O)OC[C@@H]1CCCN1C(=O)[C@@H](CC=C)CC(=O)N[C@@H](CO)Cc1ccccc1,x,x,40.4*,-2.4,x,17.8,11.2,
CN(C)CCNC(=O)c1ccc(COc2ccc(Cl)cc2Cl)cc1,-0.7,-10.0,45.7*,-10.1,2.9,5.3,2.9,
COc1ccc(-n2nc(C(=O)NCC(=O)NC3CCCC(C)C3C)c3ccccc3c2=O)cc1 (centres undefined),3.3,0.9,51.2*,-1.4,-3.9,36.2,6.5,
CC(NC(=O)C1CCN(C(=O)c2cccs2)CC1)c1ccc(S(N)(=O)=O)cc1 (centres undefined),1.2,x,62.1*,5.9,1.1,34.8,11.5,
Cc1ccc(-c2cc(C(=O)NCCc3ccccn3)c3ccccc3n2)c(C)c1,1.6,-1.5,3.0,-3.9,2.7,x,x,
Nc1ccc2cn[nH]c2c1,4.6,5.6,52.4*,0.9,7.2,29.9,-5.0,
O=[N+]([O-])c1cc(F)c2cccnc2c1O,3.4,58.4*,64.2*,6.1,-2.6,29.3,8.3,
COC(=O)[C@H](C)NC(=O)N1CCC(Cc2ccccc2)CC1,-0.9,-5.5,-1.8,9.9,-0.2,x,x,
CN1CCc2nc(SCC(=O)Nc3cccc(F)c3)c(C#N)c(-c3cccs3)c2C1,2.6,19.9,67.4*,1.6,10.2,9.8,3.0,
C#CCOCCOCCOCCNc1nc(N2CCN(C(=O)Cn3cc(CCCCN)nn3)CC2)nc(N2CCN(C(=O)Cn3cc(CC(C)O)nn3)CC2)n1 (centres undefined),-1.2,7.0,4.5,-0.4,1.7,x,x,
CCOC(=O)c1cnn(-c2c(Cc3ccccc3)c(C)nc3c(-c4ccccc4)c(C)nn23)c1N,3.9,-8.9,61.6*,-15.7,-3.6,54.8*,21.3,Apaf1 inh interf=>100
CCN(Cc1ccccc1)C(c1cccc(C#N)c1)c1nnnn1C(C)(C)C (centres undefined),7.3,-0.3,11.0,8.7,-1.1,x,x,
CCN(CC(=O)Nc1ccccc1C(F)(F)F)C(=O)c1ccccc1SCC(=O)N1CCCC1,-0.5,1.4,42.9*,2.2,-5.6,28.6,-6.4,
COc1ccccc1N1C(=O)N(C(C)=O)C2C1Nc1ccccc1N2C (centres undefined),3.0,18.0,82.8*,12.4,-0.7,25.4,10.9,
C#CCN1CC(COc2ccccc2)Oc2cccc(Oc3ccc(SC)c(C)c3)c2S1(=O)=O (centres undefined),x,x,x,-9.6,x,x,x,
CC1=[N+](C)c2ccc3ccccc3c2C1(C)C,3.1,-67.8,41.9*,15.8,-2.7,16.2,1.0,
Cn1c(=O)[nH]c(=O)c2[nH]c(CO)nc21,x,x,x,-9.4,x,x,x,
COc1cccc(OC)c1C(=O)Nc1nc2ccc(S(C)(=O)=O)cc2s1,-0.2,17.1,-3.3,10.8,-1.5,x,x,
CCC(C)C1=CC(=Nc2c(C)n(C)n(-c3ccccc3)c2=O)C=C(C(C)CC)C1=O (centres undefined),0.7,8.8,19.3,6.2,-3.9,x,x,
CCN(CC)CCCNC(=O)C1(N[C@@H](Cc2c[nH]c3ccccc23)C(=O)NCC(OC)OC)CCCCC1,x,x,x,0.8,x,x,x,
CCOC(=O)c1ccc(-n2[nH]c(-c3ccccc3)cc2=O)cc1,2.4,36.0*,42.6*,35.1*,8.9,24.7,0.8,
Cc1nnc(N2C(=O)C(O)=C(C(=O)c3ccco3)C2c2cccc([N+](=O)[O-])c2)s1 (centres undefined),-1.6,3.2,-3.5,-5.8,-1.0,x,x,

# Source: PubChem BioAssay (several laboratories)
